Laboratory results published in ChEMBL document CHEMBL5724801, “EUbOPEN Chemogenomics Library - Multiplex” (2024).
Where “and” joins values, the source holds several entries; their conditions need not be identical. Identical values can stand only once.

Tested on: Fibroblast
Assay: Multiplex assay against human fibroblast
Format: toxicity, cell-based
Procedure, shortened: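 Four dyes were applied at seeding to live cells: Hoechst33342, BioTracker Green Microtubule Cytoskeleton Dye, MitoTracker Red and Annexin V Alexa Fluor 680. Imaging after compound addition used a CQ1 microscope at 37°C and 5% CO2. CellPathfinder machine-learning gating then sorted cells into Hoechst high-intensity objects or normal cells, normal cells into healthy, pyknosed or fragmented nuclei, and pyknosed cells into mitotic or apoptotic, with tubulin, mitochondrial-mass and membrane-permeability phenotypes given as per cents of healthy-nucleus cells.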

[1] = 12 h, 1 µM, compound concentration 1 uM
[2] = 12 h, 10 µM, compound concentration 10 uM
[3] = 24 h, 1 µM, compound concentration 1 uM
[4] = 24 h, 10 µM, compound concentration 10 uM
[5] = 48 h, 1 µM, compound concentration 1 uM
[6] = 48 h, 10 µM, compound concentration 10 uM

COc1ccc2nc3ccc(OC)cc3c(SCCCN)c2c1.Cl
Population Apoptotic (%) [1]: 27.78% and 22.73% | Population Fragmented Nuclei (%) [1]: 27.67% and 18.52% | Population Healthy Nuclei (%) [1]: 58.1% and 71.3% | Population Hoechst High Intensity Objects (%) [1]: 0% | Population Membrane Permeable-Phenotype (%) [1]: 4.08% and 5.19% | Population Mitochondria Different-Phenotype (%) [1]: 10.88% and 10.39% | Population Mitotic Cells (%) [1]: 72.22% and 77.27% | Population Normal (%) [1]: 100% | Population Pyknosed Nuclei (%) [1]: 14.23% and 10.19% | Population Tubulin-Different-Phenotype (%) [1]: 28.57% and 25.97% | Total Cell Count [1]: 253 and 216 | Population Apoptotic (%) [2]: 50% | Population Fragmented Nuclei (%) [2]: 83.22% and 87.99% | Population Healthy Nuclei (%) [2]: 15.99% and 11.88% | Population Hoechst High Intensity Objects (%) [2]: 0.3% and 6.47% | Population Membrane Permeable-Phenotype (%) [2]: 6.17% and 4.52% | Population Mitochondria Different-Phenotype (%) [2]: 24.69% and 15.25% | Population Mitotic Cells (%) [2]: 50% | Population Normal (%) [2]: 99.7% and 93.53% | Population Pyknosed Nuclei (%) [2]: 0.79% and 0.13% | Population Tubulin-Different-Phenotype (%) [2]: 53.09% and 68.93% | Total Cell Count [2]: 1016 and 1593 | Population Apoptotic (%) [3]: 7.41% and 18.18% | Population Fragmented Nuclei (%) [3]: 25% and 14.63% | Population Healthy Nuclei (%) [3]: 63.36% and 74.63% | Population Hoechst High Intensity Objects (%) [3]: 0% | Population Membrane Permeable-Phenotype (%) [3]: 4.76% and 3.27% | Population Mitochondria Different-Phenotype (%) [3]: 5.44% and 7.84% | Population Mitotic Cells (%) [3]: 92.59% and 81.82% | Population Normal (%) [3]: 100% | Population Pyknosed Nuclei (%) [3]: 11.64% and 10.73% | Population Tubulin-Different-Phenotype (%) [3]: 25.17% and 21.57% | Total Cell Count [3]: 232 and 205 | Population Fragmented Nuclei (%) [4]: 83.95% and 88.56% | Population Healthy Nuclei (%) [4]: 15.31% and 11.32% | Population Hoechst High Intensity Objects (%) [4]: 0% and 5.09% | Population Membrane Permeable-Phenotype (%) [4]: 1.21% and 3.16% | Population Mitochondria Different-Phenotype (%) [4]: 27.27% and 24.21% | Population Mitotic Cells (%) [4]: 87.5% and 50% | Population Normal (%) [4]: 100% and 94.91% | Population Pyknosed Nuclei (%) [4]: 0.74% and 0.12% | Population Tubulin-Different-Phenotype (%) [4]: 47.27% and 59.47% | Total Cell Count [4]: 1078 and 1768 | Population Fragmented Nuclei (%) [5]: 28.35% and 15.03% | Population Healthy Nuclei (%) [5]: 66.14% and 83.42% | Population Hoechst High Intensity Objects (%) [5]: 0% | Population Membrane Permeable-Phenotype (%) [5]: 1.79% and 1.24% | Population Mitotic Cells (%) [5]: 71.43% and 100% | Population Normal (%) [5]: 100% | Population Pyknosed Nuclei (%) [5]: 5.51% and 1.55% | Population Tubulin-Different-Phenotype (%) [5]: 18.45% and 20.5% | Total Cell Count [5]: 254 and 193 | Population Apoptotic (%) [6]: 60% | Population Fragmented Nuclei (%) [6]: 84.38% and 88.09% | Population Healthy Nuclei (%) [6]: 15.23% and 11.61% | Population Hoechst High Intensity Objects (%) [6]: 1.01% and 7.64% | Population Membrane Permeable-Phenotype (%) [6]: 2.56% and 4.71% | Population Mitochondria Different-Phenotype (%) [6]: 6.67% and 4.19% | Population Mitotic Cells (%) [6]: 40% | Population Normal (%) [6]: 98.99% and 92.36% | Population Pyknosed Nuclei (%) [6]: 0.39% and 0.3% | Population Tubulin-Different-Phenotype (%) [6]: 27.69% and 51.83% | Total Cell Count [6]: 1293 and 1781
